FLuc act counter: affects firefly luciferase, flagging false hits in luciferase stimulation screens; P08659; AID 1027; 200,000 tested, under 10 active; ATPlite luciferase biochemical, luminescence, 10 min; 0 = ATP-free wells, 1 = DMSO control; activation factor at 10 µM;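 active = luciferase activation factor, scaled between plate controls, of at least 2 with compound at 10 µM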
Target sequence (P08659 whole entry, looked up): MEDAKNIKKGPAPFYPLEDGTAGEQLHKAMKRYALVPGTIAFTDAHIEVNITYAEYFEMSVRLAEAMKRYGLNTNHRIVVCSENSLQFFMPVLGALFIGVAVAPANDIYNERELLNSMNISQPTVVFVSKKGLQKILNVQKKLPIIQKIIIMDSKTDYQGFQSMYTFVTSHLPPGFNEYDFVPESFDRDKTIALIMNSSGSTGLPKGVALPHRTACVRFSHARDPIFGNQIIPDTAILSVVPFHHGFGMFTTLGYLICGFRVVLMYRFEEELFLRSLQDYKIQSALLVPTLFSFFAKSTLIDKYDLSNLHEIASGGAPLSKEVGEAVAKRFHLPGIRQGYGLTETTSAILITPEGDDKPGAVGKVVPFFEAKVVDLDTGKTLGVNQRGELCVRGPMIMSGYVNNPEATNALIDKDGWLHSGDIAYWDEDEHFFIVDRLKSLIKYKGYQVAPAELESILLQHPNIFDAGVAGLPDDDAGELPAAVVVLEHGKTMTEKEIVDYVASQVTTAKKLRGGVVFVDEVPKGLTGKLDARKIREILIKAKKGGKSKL
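Material: luciferase plus luciferin reagent, cell-free. Medium: PBS buffer for ATP. Also added: ATP substrate, dispensed from a 10.24 µM working solution in PBS. Doses: test compounds dosed from 2 mM stocks in 100% DMSO. Incubation: 10 min post-reagent at room temperature. Technique: light output (luminescence). Read-out basis: luminescence gain marking luciferase activators.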
NF-kB neuron act: raises NF-kB expression in human neuronal cells. NF-kB reporter expression; hits give high values. fold change at 12.5 µM. 1.6% of 190,000 active. AID 1239; in the data active = fold change above about 3.3
FLuc inh counter: inhibits firefly luciferase, flagging false hits in luciferase inhibition screens | AID 1006 | ATPLite firefly luciferase biochemical luminescence, 10 min | P08659 | inhibition, % at 10 µM | 1.5% of 200,000 active;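 active = inhibition above about 50% when tested at 10 µM, limit read from the data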
STAT1 activator: STAT1 signaling activation | NIH 3T3 STAT1-luciferase reporter, IFN-gamma, luminescence; 100% = IFN-gamma alone, no compound | activation (% of control), % at 5.5 µM | 2.6% of 200,000 active | AID 932;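 active = activation above the screen-wide mean activation plus 3 SD, cut at about 130% in these data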;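 also: raw ratio to IFN-gamma control signal so 100% means no change and 0% no light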
APP 5'UTR act: APP 5'UTR luciferase reporter activation; AID 1276; SH-SY5Y APP 5'UTR luciferase reporter, luminescence; zero percent = DMSO vehicle wells; activation, % at 2 µM; 1% of 190,000 active;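 active = activation above a set limit, based on mean plus 3 SD of controls, cut at about 140% in these data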
* marks the source's active call; other numbers are inactive results. Rows were chosen to be rich in hits. Some 4.1% of all compounds tested hit in one or more screens of this group.

What do the screens show for `CC(C)Oc1ccc(-c2cc(C(=O)NCCN3CCOCC3)c3ccccc3n2)cc1`?
FLuc act counter: 0.3; NF-kB neuron act: 1.2; FLuc inh counter: 65*; STAT1 activator: 124; APP 5'UTR act: 22

Results for COc1cccc(NC(=O)CSc2ncnc3c2oc2ccccc23)c1 ?
FLuc act counter: 1; NF-kB neuron act: 1; FLuc inh counter: -1; STAT1 activator: 95; APP 5'UTR act: -2

Results for O=C(CSc1nnnn1-c1ccc2c(c1)OCCO2)N1CCN(C(=O)c2ccco2)CC1 ?
FLuc act counter: 1; NF-kB neuron act: 1.1; FLuc inh counter: -1; STAT1 activator: 94; APP 5'UTR act: 17

Results for CC(=O)Oc1ccc(Cl)cc1/C=C/c1ccc2ccccc2n1 ?
FLuc act counter: 1; NF-kB neuron act: 7.3*; FLuc inh counter: -2; STAT1 activator: 95; APP 5'UTR act: 88

How did CCc1ccc(-c2cc(C(=O)N/N=C/c3ccccn3)[nH]n2)cc1 do in these assays?
FLuc act counter: 0.6; NF-kB neuron act: 0.97; FLuc inh counter: 38; STAT1 activator: 110; APP 5'UTR act: -1

What do the screens show for `CCOc1ccc(N2Cc3ncccc3C2=O)cc1`?
FLuc act counter: 0.6; NF-kB neuron act: 1.9; FLuc inh counter: 38; STAT1 activator: 140*; APP 5'UTR act: 83

What do the screens show for `NS(=O)(=O)c1ccc(NC(=O)C(Sc2ccccc2)c2ccccc2)cc1` (stereo not drawn)?
FLuc act counter: 1.1; NF-kB neuron act: 0.7; FLuc inh counter: -6; STAT1 activator: 102; APP 5'UTR act: 14

What do the screens show for `Cc1ccc(C)c(NC(=S)Nc2ncccc2C)c1`?
FLuc act counter: 0.9; NF-kB neuron act: 1.7; FLuc inh counter: 13; STAT1 activator: 132*; APP 5'UTR act: 36

Results for COc1ccc(/C=N/Nc2nc3ccccc3o2)cc1O ?
FLuc act counter: 0.3; NF-kB neuron act: 8.6*; FLuc inh counter: 66*; STAT1 activator: 118; APP 5'UTR act: 137*

What do the screens show for `O=C(COC(=O)c1cccs1)Nc1nc(-c2ccccc2)cs1`?
FLuc act counter: 1; NF-kB neuron act: 1.2; FLuc inh counter: -2; STAT1 activator: 100; APP 5'UTR act: -5

What do the screens show for `CCc1cccc(NC(=S)N2CCC(c3ccccc3)C2)c1` (stereo not drawn)?
FLuc act counter: 0.9; NF-kB neuron act: 1.3; FLuc inh counter: 8; STAT1 activator: 126; APP 5'UTR act: 25

What do the screens show for `CCCc1noc(-c2ccc(-c3ccccc3)cc2)n1`?
FLuc act counter: 0.7; NF-kB neuron act: 5.7*; FLuc inh counter: 28; STAT1 activator: 138*; APP 5'UTR act: 124

What do the screens show for `c1ccc(C2=NNC(=NC3CC3)SC2)cc1`?
FLuc act counter: 0.4; NF-kB neuron act: 2.2; FLuc inh counter: 62*; STAT1 activator: 76; APP 5'UTR act: 22

How did COc1ccc(/C(N)=N/OC(=O)c2ccco2)cc1OC do in these assays?
FLuc act counter: 0.9; NF-kB neuron act: 2.9; FLuc inh counter: 6; STAT1 activator: 149*; APP 5'UTR act: 80

How did O=C(CCl)Nc1cccc(Oc2ccccc2)c1 do in these assays?
FLuc act counter: 0.9; NF-kB neuron act: 1.4; FLuc inh counter: 12; STAT1 activator: 96; APP 5'UTR act: -27

Results for O=[N+]([O-])c1ccc2[nH]nc(-c3ccccc3)c2c1 ?
FLuc act counter: 1.1; NF-kB neuron act: 1.7; FLuc inh counter: -6; STAT1 activator: 101; APP 5'UTR act: 21

What do the screens show for `Cc1nc2cccc(C(=O)NCc3ccccc3)c2o1`?
FLuc act counter: 1; NF-kB neuron act: 1.1; FLuc inh counter: 1; STAT1 activator: 106; APP 5'UTR act: -3

What do the screens show for `CC(C)OCC(O)CS(=O)Cc1ccccc1` (stereo not drawn)?
FLuc act counter: 1.1; NF-kB neuron act: 1.2; FLuc inh counter: -8; STAT1 activator: 102; APP 5'UTR act: 7

What do the screens show for `N/C(=N\OC(=O)C12CC3CC(CC(C3)C1)C2)c1ccccn1`?
FLuc act counter: 0.3; NF-kB neuron act: 1.9; FLuc inh counter: 66*; STAT1 activator: 142*; APP 5'UTR act: 14

Results for COCCSc1ccccc1C(=O)Nc1ccc2c(c1)OCCO2 ?
FLuc act counter: 1.1; NF-kB neuron act: 1.2; FLuc inh counter: -9; STAT1 activator: 104; APP 5'UTR act: -4

How did Cc1ccc(C(=O)/C=C2\NCCNC2=O)cc1 do in these assays?
FLuc act counter: 0.3; NF-kB neuron act: 5*; FLuc inh counter: 67*; STAT1 activator: 131*; APP 5'UTR act: 109

Results for O=C(NC1=NCCS1)c1ccc(OCC2CCCO2)cc1 (stereo not drawn) ?
FLuc act counter: 0.5; NF-kB neuron act: 2.4; FLuc inh counter: 47; STAT1 activator: 120; APP 5'UTR act: 85

Results for COc1cc(-c2cc(C(=O)N3CCN(c4ccccn4)CC3)c3ccccc3n2)cc(OC)c1OC ?
NF-kB neuron act: 0.35; STAT1 activator: 79; APP 5'UTR act: -2

What do the screens show for `C=CCn1c(/N=C/c2ccc(N(C)C)cc2)nc2ccccc21`?
FLuc act counter: 0.1; NF-kB neuron act: 1.1; FLuc inh counter: 94*; STAT1 activator: 97; APP 5'UTR act: -6

What do the screens show for `CON1C(=O)C(=O)N(OC)C(C)(C)C1(C)C`?
FLuc act counter: 1; NF-kB neuron act: 0.97; FLuc inh counter: -5; STAT1 activator: 96; APP 5'UTR act: 12

What do the screens show for `Cc1sc(NC(=O)C2CCCCC2C(=O)O)c(C(N)=O)c1-c1ccccc1` (stereo not drawn)?
FLuc act counter: 0.5; NF-kB neuron act: 1.1; FLuc inh counter: 55*; STAT1 activator: 127; APP 5'UTR act: 36

How did CCN(CC)c1ccc(/C=N/NC(=O)c2ccc([N+](=O)[O-])cc2)cc1 do in these assays?
FLuc act counter: 1; NF-kB neuron act: 1.1; FLuc inh counter: -1; STAT1 activator: 103; APP 5'UTR act: 1

Results for Cc1onc(COc2ccccc2O)c1Br ?
FLuc act counter: 1.1; NF-kB neuron act: 0.94; FLuc inh counter: -9; STAT1 activator: 95; APP 5'UTR act: 7

What do the screens show for `Cc1ccccc1Nc1nc(N)nc(COC(=O)c2cccn2C)n1`?
FLuc act counter: 1; NF-kB neuron act: 2.9; FLuc inh counter: 2; STAT1 activator: 141*; APP 5'UTR act: 77

How did Cc1cc(C)c(NC(=S)NC(=O)c2ccc(-c3ccccc3)cc2)c(C)c1 do in these assays?
FLuc act counter: 1.1; NF-kB neuron act: 0.7; FLuc inh counter: -5; STAT1 activator: 94; APP 5'UTR act: -1

What do the screens show for `C/C(=N\NC(=O)c1ccn[nH]1)c1cn(C)nc1C`?
FLuc act counter: 0.5; NF-kB neuron act: 1.8; FLuc inh counter: 54*; STAT1 activator: 129*; APP 5'UTR act: 55

How did Fc1cc(F)c2nc(N3CCCC3)sc2c1 do in these assays?
FLuc act counter: 0.9; NF-kB neuron act: 1.4; FLuc inh counter: 9; STAT1 activator: 131*; APP 5'UTR act: 65

How did CCCCNC(=O)CNC(=S)N(CCCN1CCOCC1)Cc1cccs1 do in these assays?
FLuc act counter: 1.1; NF-kB neuron act: 1.1; FLuc inh counter: -8; STAT1 activator: 103; APP 5'UTR act: -5

Screens: PubChem BioAssay, several laboratories
